Assay outcomes: PubChem BioAssay, several laboratories
CSC inhib – blocks cancer stem cells | cancer stem cell-like cells viability, luminescence | inhibition, % at 7.5 µM | 300,000 tested, 1.1% active; in the data active means inhibition above about 75%; inconclusive means no clear call, values can overlap the other calls; tested in HMLE shEcad cells
Mdm2-MdmX inh – inhibitors of human Mdm2/MdmX interaction. inhibition, % at 8 µM. O15151+Q00987. SaOS-2 split-luciferase Mdm2/MdmX complementation, luminescence. 330,000 tested, 3% active;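 active means inhibition of at least 50% at 8 µM in the primary screen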
Calb FLC – C. albicans growth modulation with fluconazole; C. albicans CaCi-2 (fluconazole-resistant clinical isolate) + fluconazole, Alamar Blue growth, 48 h; growth inhibition, % (test concentration not listed); 300,000 tested, 0.57% active; AID 1979;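 active means growth inhibition above about 58% in most replicates, limit read from the data, passing the limit was not always enough; inconclusive means exactly half the replicates above a set limit; inactive means most replicates below a set limit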;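 further: all wells also contain fluconazole at 8 µg/ml as a sub-toxic cotreatment; 0% = median of DMSO wells and 100% = median of geldanamycin control wells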
NALP3 yeast inh – blocks the NALP3 inflammasome reconstituted in yeast; Yeast reconstituted NLRP3/ASC/caspase-1, beta-gal luminescence, 24 h; 330,000 tested, 0.39% active; inhibition, % at 10 µM;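 active means inhibition of 50% or more; inactive means inhibition below 50%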;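 further: plate controls were induced DMSO wells for no effect and uninduced yeast grown without galactose for full effect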
Beta cell apopt – blocks beta cell apoptosis | INS-1E cytokine-induced death, ATP luminescence, 48 h; percent of positive-control rescue, neutral wells zero | AID 435005 | 300,000 tested, 0.8% active | protection from apoptosis, % (test concentration not listed);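 active means Every replicate reaches about 75%, or at least half do and their mean reaches it too, limit read from the data; inconclusive means At least half of replicates reach the limit but their mean does not; inactive means Under half of replicates reach the limit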;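 further: 0% = cytokine-treated negative control wells and 100% = positive control rescue; higher means more ATP so stronger rescue from cytokine killing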
T cruzi inh – blocks replication of Trypanosoma cruzi | T. cruzi beta-gal in NIH3T3, luminescence, 90 h | inhibition, % (concentration not given with the values) | 300,000 tested, 1.4% active;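 active means mean inhibition across valid replicates above about 55%, limit read from the data; inconclusive means mean below that limit but half or more replicates reach it; inactive means mean below it, under half of replicates reach it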;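 further: signal also drops with host cell toxicity which is not excluded here; 0% = plate median of DMSO wells and 100% = zero luminescence signal; higher percent means less beta-gal luminescence so fewer parasites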
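System: mouse NIH/3T3 fibroblasts infected with β-gal-expressing T. cruzi Tulahuen C4 / Input: NIH/3T3 cells, 5,000 per well / Buffer or medium: Low-serum DMEM with 2% FBS / Probe or stimulus: 5000 reporter trypomastigotes per well / Schedule: ≥90 h infection period, 3 h prior cell attachment / Measured by: GalScreen luminescence, 60 min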
Mdm2-MdmX conf – confirmation of human Mdm2/MdmX interaction inhibitors. shares compounds with Mdm2-MdmX inh. Mdm2-MdmX binding, luminescent assay. inhibition, % at 8 µM. 10,000 tested, 55% active; in the data active means inhibition above about 40%
Full FLuc ctr – inhibits full-length luciferase, flagging false Mdm2/MdmX hits; shares compounds with Mdm2-MdmX inh; inhibition, % at 8 µM; AID 504607; SaOS-2 full-length luciferase counterscreen, luminescence; 6,200 tested, 77% active;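 active means mean inhibition at 8 µM reaching about 37%, which flags the compound as non-specific, limit read from the data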;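 further: p53-null SaOS-2 cells with luciferase driven by a doxycycline-inducible promoter; compound on cells about two nights before reading with doxycycline added after day one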
* = called active by the depositor; ? = inconclusive; . = no result given. Most compounds without a hit are left out; they make up all but 5.3% or so of the library.

SMILES	CSC inhib	Mdm2-MdmX inh	Calb FLC	NALP3 yeast inh	Beta cell apopt	T cruzi inh	Mdm2-MdmX conf	Full FLuc ctr
COc1ccc(CCNCC(O)Cn2c3ccccc3c3ccccc32)cc1OC (stereo not given)	-12.2	92.5*	-12.6	19.5	-1.6	60.5*	36.5	55.2*
COc1cccc2cc(C(C)N(CCCN3CCOCC3)C(=S)Nc3cccc(C)c3C)oc12 (stereo not given)	-3.4	-33.7	-6.8	-0.7	-5.6	8.2	.	.
O=c1c2ccccc2sn1-c1ccc(F)cc1	21.9	50.9*	.	3.4	5.9	.	11.6	.
CC1=NOC(=O)/C1=C\c1ccc(-c2cccc(Cl)c2)o1	63.4	96.3*	-2.1	4.5	-13.0	-21.9	14.8	.
COc1cc(CC(=O)OCC(=O)N2CCN(C(=O)c3ccco3)CC2)cc(OC)c1OC	-6.2	-3.6	.	8.4	-1.6	.	.	.
COc1ccc(NC(=O)c2ccc3c(c2)NC(=O)CS3)cc1S(=O)(=O)Nc1ccc(Br)cc1	79.6*	69.4*	6.6	18.2	9.8	-1.0	77.0*	44.2*
O=c1[nH]cnc2c1c(-c1ccccc1)cn2-c1cccc(Cl)c1	0.7	16.3	18.1	-29.9	-1.5	22.9	.	.
Cc1cc(C)cc(NC(=S)NCc2ccc3[nH]c4c(c3c2)CCCC4)c1	61.6	83.4*	-11.8	9.1	.	11.2	21.0	.
O=C(/C=C/C(=O)NCc1cccs1)NCc1cccs1	-9.4	62.5*	9.3	13.4	-0.4	-5.2	3.9	.
Cc1ccc(-n2ncc3c(SCc4ccccn4)ncnc32)c(C)c1	31.2	84.2*	19.2	31.4	6.2	35.5	77.8*	27.6
COc1cccc(C(=O)OCC(=O)NC2CCCc3ccccc32)c1O (stereo not given)	.	-12.5	.	23.8	.	.	.	.
CCCC(O)(CCC)C(=O)NNc1ccccc1	-4.3	-10.7	-32.5	6.2	-3.4	2.0	.	.
CCCC[C@@H](CNC)NC[C@H](Cc1ccc(O)cc1)NCCc1ccc(OCC)cc1	29.3	97.5*	-15.0	8.7	8.9	18.4	52.0*	73.5*
COc1cccc(C(=O)Oc2cc3c4c(c2)C(C)=CC(C)(C)N4C(=O)C3=O)c1	6.7	66.5*	3.4	3.7	36.6	-35.0	49.8*	44.5*
CCn1c(/C=C/N(C(C)=O)c2ccccc2)[n+](CCCS(=O)(=O)[O-])c2cc(Cl)c(Cl)cc21	5.9	-17.3	-7.0	8.5	-5.0	-16.4	.	.
CCCCN(CCCC)S(=O)(=O)c1ccc(N2CCCC2=O)c([N+](=O)[O-])c1	-7.8	0.8	49.9	9.8	1.5	8.4	.	.
COc1ccc(Br)cc1S(=O)(=O)NCCN1CCOCC1	-5.7	18.9	-15.2	0.5	.	-9.2	.	.
Cn1c(=O)[nH]c(=O)c2c1[nH]c(=S)n2Cc1ccc(Cl)cc1	-3.2	-2.2	-2.9	14.3	-2.4	-8.8	.	.
COc1cccc(NC(=S)N(CCCN2CCCC2)Cc2cccn2Cc2ccc(Cl)cc2)c1	34.8	56.4*	-3.3	7.4	4.4	19.7	23.1	.
CN1c2ccccc2C(C)(C)C12C=Nc1c(cc(N3CCOCC3)c3ccccc13)O2 (stereo not given)	.	58.7*	7.2	7.3	.	33.1	13.8	.
O=S(=O)(c1cccs1)N1CCN(CC(O)COC2CCCc3ccccc32)CC1 (stereo not given)	-10.0	9.3	-5.1	11.7	-5.8	4.2	.	.
Cc1[nH]c2ccccc2c1C(=O)CSc1nc2ccccc2c(=O)n1CCCN1CCOCC1	7.5	58.8*	32.5	9.8	-4.2	31.9	15.2	.
COc1ccc(-c2sc3ccccc3c2-c2ccc(OCCN(C)C)cc2)cc1	142.0*	100.5*	.	30.0	76.3*	.	49.4*	13.6
O=C(Cn1cnc2ccccc2c1=O)c1cccs1	-8.5	-5.4	1.7	0.0	-0.8	0.5	.	.
Cc1cccc(OCCCSc2nc3ccccc3[nH]2)c1	9.2	9.1	36.1	16.7	0.4	7.4	.	.
Nc1nnc(SCC(=O)N2CCCCC2)s1	6.7	16.7	17.2	13.4	-2.2	-3.0	.	.
CCOc1cccc(-c2c(C(=O)N/N=C(\C)c3ccncc3)nnn2-c2nonc2N)c1	-13.4	26.8	-7.9	10.4	.	23.0	.	.
